Test results as given in ChEMBL document CHEMBL1132274, “2,7-Disubstituted amidofluorenone derivatives as inhibitors of human telomerase” (J Med Chem, 1999).
Activity calls are given as the source filed them. The rule behind the calls is not given here.

Target: Telomerase reverse transcriptase (Homo sapiens, UniProt O14746)
Experiment: Inhibitory activity against telomerase
How it was run: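 Modified TRAP with extract from exponentially growing A2780 ovarian carcinoma cells. Telomerase then inactivated at 80 °C for 5 min, CX primer and Taq added, 31 PCR cycles. Products analysed by denaturing PAGE with phosphorimaging/autoradiography, or by filter scintillation counting.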

Chain of Telomerase reverse transcriptase (O14746 whole entry): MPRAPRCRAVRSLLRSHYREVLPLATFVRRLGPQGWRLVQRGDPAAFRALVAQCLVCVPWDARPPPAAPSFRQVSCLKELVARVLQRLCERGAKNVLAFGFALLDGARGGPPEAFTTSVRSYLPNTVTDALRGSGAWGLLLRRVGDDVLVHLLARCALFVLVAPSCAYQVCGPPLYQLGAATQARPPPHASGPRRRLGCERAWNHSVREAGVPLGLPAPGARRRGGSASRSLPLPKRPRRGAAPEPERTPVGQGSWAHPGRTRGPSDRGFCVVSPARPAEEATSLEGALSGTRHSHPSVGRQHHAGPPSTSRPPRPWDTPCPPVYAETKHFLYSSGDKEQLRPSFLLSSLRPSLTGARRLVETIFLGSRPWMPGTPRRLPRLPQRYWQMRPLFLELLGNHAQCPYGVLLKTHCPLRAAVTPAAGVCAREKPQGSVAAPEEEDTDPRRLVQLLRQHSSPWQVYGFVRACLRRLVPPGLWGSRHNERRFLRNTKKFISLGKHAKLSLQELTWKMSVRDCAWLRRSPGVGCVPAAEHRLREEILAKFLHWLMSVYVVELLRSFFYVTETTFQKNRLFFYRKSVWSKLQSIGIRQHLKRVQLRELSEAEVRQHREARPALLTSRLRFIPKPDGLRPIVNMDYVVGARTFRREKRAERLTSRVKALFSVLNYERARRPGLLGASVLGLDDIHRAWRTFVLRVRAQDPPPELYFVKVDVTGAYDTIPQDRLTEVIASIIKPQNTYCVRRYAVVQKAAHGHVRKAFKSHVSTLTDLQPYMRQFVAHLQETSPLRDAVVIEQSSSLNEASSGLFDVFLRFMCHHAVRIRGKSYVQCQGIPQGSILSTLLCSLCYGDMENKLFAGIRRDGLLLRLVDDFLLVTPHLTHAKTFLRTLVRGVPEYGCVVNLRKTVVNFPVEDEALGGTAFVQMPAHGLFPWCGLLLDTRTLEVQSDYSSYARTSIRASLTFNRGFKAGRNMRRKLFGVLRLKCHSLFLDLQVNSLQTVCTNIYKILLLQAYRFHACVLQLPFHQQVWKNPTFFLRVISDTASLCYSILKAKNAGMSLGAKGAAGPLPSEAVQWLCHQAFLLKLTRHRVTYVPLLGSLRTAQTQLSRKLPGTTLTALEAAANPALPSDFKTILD

| SMILES | IC50 |
| --- | --- |
| C[N+]1(CCC(=O)Nc2ccc3c(c2)C(=O)c2cc(NC(=O)CC[N+]4(C)CCC(O)CC4)ccc2-3)CCC(O)CC1 (centres undefined) | > 20 µM |
| C[N+]1(CCC(=O)Nc2ccc3c(c2)C(=O)c2cc(NC(=O)CC[N+]4(C)CCCCC4)ccc2-3)CCCCC1 | 21 µM |
| O=C(CCN1CCN(c2ncccn2)CC1)Nc1ccc2c(c1)C(=O)c1cc(NC(=O)CCN3CCN(c4ncccn4)CC3)ccc1-2 | > 50 µM |
| CC1CC[N+](C)(CCC(=O)Nc2ccc3c(c2)C(=O)c2cc(NC(=O)CC[N+]4(C)CCC(C)CC4)ccc2-3)CC1 (centres undefined) | > 20 µM |

Now those with a lower IC50, led by results:

| IC50 | SMILES |
| --- | --- |
| 16.2 µM | CN(C)CCC(=O)Nc1ccc2c(c1)C(=O)c1cc(NC(=O)CCN(C)C)ccc1-2 |
| 15.5 µM | CCN(CC)CCC(=O)Nc1ccc2c(c1)C(=O)c1cc(NC(=O)CCN(CC)CC)ccc1-2 |
| 8 µM | O=C(CCN1CCCCC1CO)Nc1ccc2c(c1)C(=O)c1cc(NC(=O)CCN3CCCCC3CO)ccc1-2 (centres undefined) |

Test system: CH1
Experiment: Cytotoxicity activity was measured in human ovarian cell line CH1 using sulforhodamine B (SRB) assay
Format: functional, cell-based
How it was run: (§1)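 SRB growth-inhibition assay in human ovarian carcinoma cells: 3000–6000 cells/well attached overnight, then salts (dissolved at 500 μM in water) added in quadruplicate at final 0.05, 0.25, 1, 5 and 25 μM. After 96 h, cells fixed with ice-cold 10% TCA and stained with 0.4% SRB. Mean A540 expressed as % of untreated control; IC50 = concentration giving 50% growth inhibition.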

| SMILES | IC50 |
| --- | --- |
| C[N+]1(CCC(=O)Nc2ccc3c(c2)C(=O)c2cc(NC(=O)CC[N+]4(C)CCC(O)CC4)ccc2-3)CCC(O)CC1 (centres undefined) | 1.95 µM |

Test system: CH1
Experiment: Cytotoxicity measured in human ovarian cell line CH1 using sulforhodamine B (SRB) assay.
Format: functional, cell-based
How it was run: as §1

| SMILES | IC50 |
| --- | --- |
| O=C(CCN1CCCCC1CO)Nc1ccc2c(c1)C(=O)c1cc(NC(=O)CCN3CCCCC3CO)ccc1-2 (centres undefined) | 14 µM |
| C[N+]1(CCC(=O)Nc2ccc3c(c2)C(=O)c2cc(NC(=O)CC[N+]4(C)CCCCC4)ccc2-3)CCCCC1 | 5.2 µM |
| O=C(CCN1CCN(c2ncccn2)CC1)Nc1ccc2c(c1)C(=O)c1cc(NC(=O)CCN3CCN(c4ncccn4)CC3)ccc1-2 | > 25 µM |
| CN(C)CCC(=O)Nc1ccc2c(c1)C(=O)c1cc(NC(=O)CCN(C)C)ccc1-2 | 8.5 µM |
| CCN(CC)CCC(=O)Nc1ccc2c(c1)C(=O)c1cc(NC(=O)CCN(CC)CC)ccc1-2 | 8 µM |
| CC1CC[N+](C)(CCC(=O)Nc2ccc3c(c2)C(=O)c2cc(NC(=O)CC[N+]4(C)CCC(C)CC4)ccc2-3)CC1 (centres undefined) | > 25 µM |

Target: DNA polymerase I, thermostable (Thermus aquaticus) (UniProt P19821)
Sequence (P19821 whole entry): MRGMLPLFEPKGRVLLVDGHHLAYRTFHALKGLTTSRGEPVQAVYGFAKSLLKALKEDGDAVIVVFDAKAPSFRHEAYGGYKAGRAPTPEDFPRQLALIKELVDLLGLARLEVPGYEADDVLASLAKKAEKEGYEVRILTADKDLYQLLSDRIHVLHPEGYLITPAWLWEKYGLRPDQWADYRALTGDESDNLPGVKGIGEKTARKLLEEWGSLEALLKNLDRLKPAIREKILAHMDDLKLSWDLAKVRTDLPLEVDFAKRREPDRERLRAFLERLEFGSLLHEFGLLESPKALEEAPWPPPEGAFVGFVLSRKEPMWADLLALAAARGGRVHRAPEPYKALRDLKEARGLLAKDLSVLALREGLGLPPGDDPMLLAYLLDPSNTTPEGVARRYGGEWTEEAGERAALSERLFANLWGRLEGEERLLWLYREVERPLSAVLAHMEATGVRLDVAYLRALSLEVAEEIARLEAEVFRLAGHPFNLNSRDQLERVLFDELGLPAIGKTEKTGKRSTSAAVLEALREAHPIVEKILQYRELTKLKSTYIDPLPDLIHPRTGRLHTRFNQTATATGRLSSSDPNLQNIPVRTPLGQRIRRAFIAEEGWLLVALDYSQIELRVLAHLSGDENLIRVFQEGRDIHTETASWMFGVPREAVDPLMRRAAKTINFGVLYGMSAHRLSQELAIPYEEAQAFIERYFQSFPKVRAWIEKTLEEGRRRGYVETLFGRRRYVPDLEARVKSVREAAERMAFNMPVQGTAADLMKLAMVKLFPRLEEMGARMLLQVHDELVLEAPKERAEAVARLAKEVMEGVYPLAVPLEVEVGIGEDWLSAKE
Experiment: Inhibitory activity against taq polymerase at 10 uM; No inhibition

| SMILES | inhibition |
| --- | --- |
| C[N+]1(CCC(=O)Nc2ccc3c(c2)C(=O)c2cc(NC(=O)CC[N+]4(C)CCC(O)CC4)ccc2-3)CCC(O)CC1 (centres undefined) | inactive |
| C[N+]1(CCC(=O)Nc2ccc3c(c2)C(=O)c2cc(NC(=O)CC[N+]4(C)CCCCC4)ccc2-3)CCCCC1 | inactive |
| O=C(CCN1CCN(c2ncccn2)CC1)Nc1ccc2c(c1)C(=O)c1cc(NC(=O)CCN3CCN(c4ncccn4)CC3)ccc1-2 | inactive |
| CC1CC[N+](C)(CCC(=O)Nc2ccc3c(c2)C(=O)c2cc(NC(=O)CC[N+]4(C)CCC(C)CC4)ccc2-3)CC1 (centres undefined) | inactive |

Now from value to compound:

| inhibition | SMILES |
| --- | --- |
| inactive | CN(C)CCC(=O)Nc1ccc2c(c1)C(=O)c1cc(NC(=O)CCN(C)C)ccc1-2 |
| inactive | CCN(CC)CCC(=O)Nc1ccc2c(c1)C(=O)c1cc(NC(=O)CCN(CC)CC)ccc1-2 |
| inactive | O=C(CCN1CCCCC1CO)Nc1ccc2c(c1)C(=O)c1cc(NC(=O)CCN3CCCCC3CO)ccc1-2 (centres undefined) |

Test system: A2780
Experiment: Cytotoxicity measured in human ovarian cell line A2780 using sulforhodamine B (SRB) assay
Format: functional, cell-based
How it was run: as §1

| SMILES | IC50 |
| --- | --- |
| C[N+]1(CCC(=O)Nc2ccc3c(c2)C(=O)c2cc(NC(=O)CC[N+]4(C)CCC(O)CC4)ccc2-3)CCC(O)CC1 (centres undefined) | 2.4 µM |
| O=C(CCN1CCCCC1CO)Nc1ccc2c(c1)C(=O)c1cc(NC(=O)CCN3CCCCC3CO)ccc1-2 (centres undefined) | 13 µM |
| C[N+]1(CCC(=O)Nc2ccc3c(c2)C(=O)c2cc(NC(=O)CC[N+]4(C)CCCCC4)ccc2-3)CCCCC1 | 4.3 µM |
| O=C(CCN1CCN(c2ncccn2)CC1)Nc1ccc2c(c1)C(=O)c1cc(NC(=O)CCN3CCN(c4ncccn4)CC3)ccc1-2 | > 25 µM |
| CN(C)CCC(=O)Nc1ccc2c(c1)C(=O)c1cc(NC(=O)CCN(C)C)ccc1-2 | 12 µM |
| CCN(CC)CCC(=O)Nc1ccc2c(c1)C(=O)c1cc(NC(=O)CCN(CC)CC)ccc1-2 | 14 µM |
| CC1CC[N+](C)(CCC(=O)Nc2ccc3c(c2)C(=O)c2cc(NC(=O)CC[N+]4(C)CCC(C)CC4)ccc2-3)CC1 (centres undefined) | 2.5 µM |

Target: DNA polymerase I, thermostable (Thermus aquaticus) (UniProt P19821)
Experiment: Inhibitory activity against taq polymerase at 50 uM; Slight

| inhibition | SMILES |
| --- | --- |
| Weak inhibition | C[N+]1(CCC(=O)Nc2ccc3c(c2)C(=O)c2cc(NC(=O)CC[N+]4(C)CCC(O)CC4)ccc2-3)CCC(O)CC1 (centres undefined) |
| Weak inhibition | CC1CC[N+](C)(CCC(=O)Nc2ccc3c(c2)C(=O)c2cc(NC(=O)CC[N+]4(C)CCC(C)CC4)ccc2-3)CC1 (centres undefined) |

Target: DNA polymerase I, thermostable (Thermus aquaticus) (UniProt P19821)
Experiment: Inhibitory activity against taq polymerase at 20 uM; No inhibition

| SMILES | inhibition |
| --- | --- |
| C[N+]1(CCC(=O)Nc2ccc3c(c2)C(=O)c2cc(NC(=O)CC[N+]4(C)CCC(O)CC4)ccc2-3)CCC(O)CC1 (centres undefined) | inactive |
| C[N+]1(CCC(=O)Nc2ccc3c(c2)C(=O)c2cc(NC(=O)CC[N+]4(C)CCCCC4)ccc2-3)CCCCC1 | inactive |
| O=C(CCN1CCN(c2ncccn2)CC1)Nc1ccc2c(c1)C(=O)c1cc(NC(=O)CCN3CCN(c4ncccn4)CC3)ccc1-2 | inactive |
| CC1CC[N+](C)(CCC(=O)Nc2ccc3c(c2)C(=O)c2cc(NC(=O)CC[N+]4(C)CCC(C)CC4)ccc2-3)CC1 (centres undefined) | inactive |

Next, values leading:

| inhibition | SMILES |
| --- | --- |
| inactive | CN(C)CCC(=O)Nc1ccc2c(c1)C(=O)c1cc(NC(=O)CCN(C)C)ccc1-2 |
| inactive | CCN(CC)CCC(=O)Nc1ccc2c(c1)C(=O)c1cc(NC(=O)CCN(CC)CC)ccc1-2 |
| inactive | O=C(CCN1CCCCC1CO)Nc1ccc2c(c1)C(=O)c1cc(NC(=O)CCN3CCCCC3CO)ccc1-2 (centres undefined) |

Test system: SK-OV-3
Experiment: Cytotoxicity measured in human ovarian cell line SKOV-3 using sulforhodamine B (SRB) assay.
Format: functional, cell-based
How it was run: as §1

| SMILES | IC50 |
| --- | --- |
| O=C(CCN1CCCCC1CO)Nc1ccc2c(c1)C(=O)c1cc(NC(=O)CCN3CCCCC3CO)ccc1-2 (centres undefined) | 15 µM |
| C[N+]1(CCC(=O)Nc2ccc3c(c2)C(=O)c2cc(NC(=O)CC[N+]4(C)CCCCC4)ccc2-3)CCCCC1 | 3.9 µM |
| O=C(CCN1CCN(c2ncccn2)CC1)Nc1ccc2c(c1)C(=O)c1cc(NC(=O)CCN3CCN(c4ncccn4)CC3)ccc1-2 | > 25 µM |
| CN(C)CCC(=O)Nc1ccc2c(c1)C(=O)c1cc(NC(=O)CCN(C)C)ccc1-2 | 8.2 µM |
| CCN(CC)CCC(=O)Nc1ccc2c(c1)C(=O)c1cc(NC(=O)CCN(CC)CC)ccc1-2 | 9.65 µM |
| CC1CC[N+](C)(CCC(=O)Nc2ccc3c(c2)C(=O)c2cc(NC(=O)CC[N+]4(C)CCC(C)CC4)ccc2-3)CC1 (centres undefined) | 3.75 µM |

Test system: SK-OV-3
Experiment: Cytotoxicity activity was measured in human ovarian cell line SKOV-3 using sulforhodamine B (SRB) assay
Format: functional, cell-based
How it was run: as §1

| SMILES | IC50 |
| --- | --- |
| C[N+]1(CCC(=O)Nc2ccc3c(c2)C(=O)c2cc(NC(=O)CC[N+]4(C)CCC(O)CC4)ccc2-3)CCC(O)CC1 (centres undefined) | 4.7 µM |

Target: DNA polymerase I, thermostable (Thermus aquaticus) (UniProt P19821)
Experiment: Inhibitory activity against taq polymerase at 50 uM; No inhibition

| SMILES | inhibition |
| --- | --- |
| C[N+]1(CCC(=O)Nc2ccc3c(c2)C(=O)c2cc(NC(=O)CC[N+]4(C)CCCCC4)ccc2-3)CCCCC1 | inactive |
| O=C(CCN1CCN(c2ncccn2)CC1)Nc1ccc2c(c1)C(=O)c1cc(NC(=O)CCN3CCN(c4ncccn4)CC3)ccc1-2 | inactive |

Results, then the compound that gave them:

| inhibition | SMILES |
| --- | --- |
| inactive | CN(C)CCC(=O)Nc1ccc2c(c1)C(=O)c1cc(NC(=O)CCN(C)C)ccc1-2 |
| inactive | CCN(CC)CCC(=O)Nc1ccc2c(c1)C(=O)c1cc(NC(=O)CCN(CC)CC)ccc1-2 |
| inactive | O=C(CCN1CCCCC1CO)Nc1ccc2c(c1)C(=O)c1cc(NC(=O)CCN3CCCCC3CO)ccc1-2 (centres undefined) |
